Results taken from ChEMBL document CHEMBL4177753, “Structural Modification of Natural Product Ganomycin I Leading to Discovery of a α-Glucosidase and HMG-CoA Reductase Dual Inhibitor Improving Obesity and Metabolic Dysfunction in Vivo” (J Med Chem, 2018).
Activity calls are given as the source filed them. The calls are words filed in the database; no cut-off is given here.

What was measured:
[1] = Inhibition of rat small intestinal mucosal alpha-glucosidase using p-nitrophenyl-alpha-D-glucopyranoside as substrate after 40 mins by colorimetric method
Procedure, shortened: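 Rat small intestinal mucosal α-glucosidase; several compound concentrations, each run three times in parallel; phosphate-buffer control replaces compound, blank replaces enzyme. Absorbance at 405 nm; % inhibition = blank-corrected OD of test versus control; IC50 derived from the concentration gradient.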

Mus musculus [2] = assay: Toxicity in C57BL/6J mouse assessed as effect on survival at 30 mg/kg administered daily via oral gavage for 3 months; type: organism-based; settings: in vivo
Procedure, shortened: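 Long-term safety study in C57BL/6J mice, 20 male and 20 female, sorted by gender, blood glucose and body weight into four groups (n = 10 each). Treated groups of each sex got 30.0 mg/kg daily by oral gavage in soybean vehicle. Vehicle groups got an equal volume of soybean. Dosing ran three months, with behavior, survival, body weight, blood glucose, liver function and organ coefficients recorded.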

[3] = Cmax in Sprague-Dawley rat at 2 mg/kg, po; type: ADME, organism-based; set-up: dose 2 mg/kg, route oral; settings: in vivo
Procedure, shortened: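 Male Sprague-Dawley rats (n = 6, 0.21–0.23 kg), single oral dose 2.0 mg/kg. Orbital blood sampled 0–16 h into heparinized tubes. Plasma was protein-precipitated with methanol, with internal standard added. Quantified by UPLC-ESI(+)-QTOF-MS in SIM mode on a C18 column with a methanol/0.3% formic acid water gradient. Linear range 0.54–107 ng/ml.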

Mus musculus [4] = assay: Antiobesity activity in ob/ob mouse assessed as reduction in absolute fat mass at 3 mg/kg administered daily via oral gavage for 31 days; type: functional, organism-based
Procedure, shortened: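 Male ob/ob mice, n = 10 per group, grouped by blood glucose and body weight. Daily gavage at 0.3, 1.0 or 3.0 mg/kg in soybean vehicle, with soybean vehicle controls and C57BL/6J controls. Body weight, cumulative food intake, LEE index, fat mass and lean mass recorded. Mean ± SEM, one-way ANOVA with Tukey test.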

Mus musculus [5] = assay: Hypoglycemic activity in ob/ob mouse assessed as decrease in HbA1c levels administered daily via oral gavage for 31 days; type: functional, organism-based
Procedure, shortened: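 Male ob/ob mice, n = 10 per group, daily gavage at 0.3, 1.0 or 3.0 mg/kg in soybean vehicle. Fasting and free-diet blood glucose and HbA1c measured.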

Mus musculus [6] = assay: Hypolipidemic activity in ob/ob mouse assessed as decrease in plasma triglyceride levels at 3 mg/kg administered daily via oral gavage for 31 days relative to vehicle-treated control; type: functional; set-up: scale not given: the % may be the effect or the level left
Mus musculus [7] = assay: Hypolipidemic activity in ob/ob mouse assessed as decrease in plasma LDL-C levels at 1 mg/kg administered daily via oral gavage for 31 days relative to vehicle-treated control; type: functional; set-up: scale not given: the % may be the effect or the level left
Mus musculus [8] = assay: Hypolipidemic activity in C57BL/6J DIO mouse assessed as decrease in plasma free fatty acid levels at 0.3 to 3 mg/kg administered daily via oral gavage for 5 weeks; type: functional, organism-based
Procedure, shortened: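 High-fat-diet male C57BL/6J mice, n = 8 per group, daily gavage at 0.3–3.0 mg/kg in soybean vehicle for 5 weeks. Serum total cholesterol, triglycerides and free fatty acids measured.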

Mus musculus [9] = assay: Hypolipidemic activity in ob/ob mouse assessed as decrease in liver triglyceride levels at 0.3 to 3 mg/kg administered daily via oral gavage for 31 days; type: functional, organism-based
Mus musculus [10] = assay: Hypolipidemic activity in ob/ob mouse assessed as decrease in liver total cholesterol levels at 0.3 to 3 mg/kg administered daily via oral gavage for 31 days; type: functional, organism-based
Mus musculus [11] = assay: Hypolipidemic activity in ob/ob mouse assessed as decrease in liver LDL-C levels at 0.3 to 3 mg/kg administered daily via oral gavage for 31 days; type: functional, organism-based
Mus musculus [12] = assay: Hypolipidemic activity in ob/ob mouse assessed as decrease in serum ALT levels at 0.3 to 3 mg/kg administered daily via oral gavage for 31 days; type: functional, organism-based
Mus musculus [13] = assay: Antifibrotic activity in ob/ob mouse assessed as decrease in hepatic hydroxyproline levels at 3 mg/kg administered daily via oral gavage for 31 days; type: functional, organism-based
Mus musculus [14] = assay: In vivo inhibition of alpha-glucosidase activity in ob/ob mouse assessed as reduction of blood glucose AUC at 0.3 to 3 mg/kg administered daily via oral gavage for 32 days by OMTT; type: functional, organism-based
Procedure, shortened: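 Male ob/ob mice given 0.3–3.0 mg/kg daily by gavage; after overnight fast, sucrose (OSTT) or maltose (OMTT) 4.0 g/kg given orally; blood glucose by glucose meter at 0, 40, 80 and 120 min; AUC calculated from the time course.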

Betaproteobacteria = assay: Decrease in Betaproteobacteria levels in cecum of ob/ob mouse at 1 to 3 mg/kg administered daily via oral gavage for 31 days by 16S rRNA gene high-throughput sequencing method; type: functional, organism-based
Procedure, shortened: (§1)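 Male ob/ob mice dosed daily by gavage at 1.0 or 3.0 mg/kg, compared with vehicle group. DNA extracted from about 150 mg caecum contents. 16S rRNA V3–V4 region amplified and sequenced on Illumina HiSeq PE250. Community compared by NMDS/MRPP; discriminant taxa identified by LEfSe.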

Alistipes = assay: Decrease in Alistipes levels in cecum of ob/ob mouse at 3 mg/kg administered daily via oral gavage for 31 days by 16S rRNA gene high-throughput sequencing method; type: functional, organism-based; procedure, shortened: as §1
Mus musculus [15] = assay: Reduction of plasma TNF-alpha levels in ob/ob mouse at 3 mg/kg administered daily via oral gavage for 31 days by ELISA relative to vehicle-treated control; type: functional, organism-based
Procedure, shortened: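 Male ob/ob mice treated daily by gavage (soybean vehicle); plasma LPS and TNF-α quantified by ELISA kits. For antibiotic groups, ob/ob mice first received an oral antibiotic cocktail (ampicillin 1 g/L, vancomycin, neomycin, gentamycin, erythromycin) for three weeks, then 3.0 mg/kg/day; n = 8 per group.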

Mus musculus [16] = assay: Upregulation of Muc-5 mRNA expression in ob/ob mouse ileum at 3 mg/kg administered daily via oral gavage for 31 days by RNA-seq analysis; type: functional, organism-based
Mus musculus [17] = assay: Upregulation of Pparg mRNA expression in ob/ob mouse ileum at 3 mg/kg administered daily via oral gavage for 31 days by RNA-seq analysis; type: functional, organism-based
Mus musculus [18] = assay: Antiobesity activity in antibiotic-treated ob/ob mouse assessed as reduction in cumulative food intake at 3 mg/kg administered daily via oral gavage for 18 days; type: functional, organism-based
Procedure, shortened: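 Male ob/ob mice given drinking water with ampicillin (1 g/L), vancomycin and other antibiotics for three weeks. Groups of n = 8 were dosed at 3.0 mg/kg/day by mouth in soybean vehicle, alongside non-antibiotic ob/ob groups. Weight gain and food intake recorded.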

Mus musculus [19] = assay: Hypoglycemic activity in antibiotic-treated ob/ob mouse assessed as decrease in HbA1c levels at 3 mg/kg administered daily via oral gavage for 3 weeks; type: functional, organism-based
Procedure, shortened: (§2)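 Male ob/ob mice pretreated three weeks with ampicillin (1 g/L), vancomycin, neomycin, gentamycin and erythromycin. Groups of n = 8 given 3.0 mg/kg/day orally in soybean vehicle versus vehicle. Plasma and hepatic lipids, fasting glucose, OGTT (glucose 2 g/kg after overnight fast) and HbA1c measured.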

Mus musculus [20] = assay: Hypolipidemic activity in antibiotic-treated ob/ob mouse assessed as decrease in plasma free fatty acid levels at 3 mg/kg administered daily via oral gavage for 3 weeks; type: functional, organism-based; procedure, shortened: as §2
Mus musculus [21] = assay: Hypolipidemic activity in antibiotic-treated ob/ob mouse assessed as decrease in hepatic triglycerides levels at 3 mg/kg administered daily via oral gavage for 3 weeks; type: functional, organism-based; procedure, shortened: as §2
Mus musculus [22] = assay: Hypolipidemic activity in antibiotic-treated ob/ob mouse assessed as decrease in hepatic LDL-C levels at 3 mg/kg administered daily via oral gavage for 3 weeks; type: functional, organism-based; procedure, shortened: as §2

With `CC(C)=CCC/C(C)=C/CCC1=C[C@H](c2ccc(C(C)(C)C)cc2)OC1=O` the IC50 [1] was 60 nM, the Activity (Mus musculus [2]) was “Non-Toxic” and the Cmax [3] was 49.3 ng/mL. For the same compound, the Activity (Mus musculus [4]) was “Active”, the Activity (Mus musculus [5]) was “Dose-dependent effect” and the Activity (Mus musculus [6]) was 47%. For the same compound, the Activity (Mus musculus [7]) was 43%, the Activity (Mus musculus [8]) was “Active” and the Activity (Mus musculus [9]) was “Active”. For the same compound, the Activity (Mus musculus [10]) was “Active”, the Activity (Mus musculus [11]) was “Active” and the Activity (Mus musculus [12]) was “Active”. The Activity (Mus musculus [13]) was “Active”, the inhibition (Mus musculus [14]) was “Active” and the Activity (Betaproteobacteria) was “Active”. For the same compound, the Activity (Alistipes) was “Active”, the Activity (Mus musculus [15]) was “Active” and the Activity (Mus musculus [16]) was “Active”. For the same compound, the Activity (Mus musculus [17]) was “Active”, the Activity (Mus musculus [18]) was “inactive” and the Activity (Mus musculus [19]) was “inactive”. The Activity (Mus musculus [20]) was “inactive”, the Activity (Mus musculus [21]) was “inactive” and the Activity (Mus musculus [22]) was “inactive”.
